Marks after values point to notes of the source that are not given here.
Columns and labels:
WRL-68 cells = experiment: MTT cell viability assay on normal human hepatic cells; settings: 24 hours, TQNLC concentration based on amount of TQ
Outline: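 Human normal liver WRL-68 cells were grown in DMEM with 10% FBS, 100 units/mL penicillin and 0.1 mg/mL streptomycin at 37°C under 5% CO2. They were seeded at 1 × 10^5 cells/mL, held 24 h, then exposed to test compound for 24 h. MTT (2 mg/mL) was added for 1 h and A570 read. Viability is % of untreated absorbance; IC50 is the concentration giving 50% growth loss. Cisplatin served as positive control.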

[1] = Pharmacokinetic study in rabbits; format: in vivo, New Zealand White rabbits
ethanol-induced ulcers = experiment: Ethanol-induced gastric ulcer in rats; format: in vivo, Sprague Dawley male rats
[2] = New Zealand White, rabbit, plasma, ip, 10 mg/kg
[3] = TQ in rabbits, single extravascular (IP) dose of TQNLC(20) 10 mg/kg, n = 3
[4] = oral pretreatment 60 mg/Kg 1 h before ethanol
[5] = oral pretreatment 20 mg/kg 1 h before ethanol

## N.N.[Cl][Pt][Cl] [cisplatin]
WRL-68 cells
  IC50 (concentration causing 50% loss of cell growth): 5.1 ± 0.28 µg/mL

## CC1=CC(=O)C(C(C)C)=CC1=O [Thymoquinone, thymoquinone]
[1]; [2]
  AUC(0-inf): 26822 ± 9.4 ng·h/mL
  Cmax: 4810 ± 55.5 ng/mL
  Tmax: 3.96 ± 0.19 h
  half-life: 4.493 ± 0.015 h
[1]; [3]
  CL (clearance): 11.8 ± 0.517 mL/min/kg
  Vd (volume of distribution): 4.32 ± 0.34 L/kg
ethanol-induced ulcers; [4]
  I% (inhibition percentage of ulcer area): 89.1%
  Mucus (weight of gastric mucosa): 3.24 ± 0.4^d
  UA (ulcer area): 112.4 ± 3.2^e mm^2
  pH (gastric juice): 6.5 ± 0.3^c

## COc1ccc2[nH]c([S+]([O-])Cc3ncc(C)c(OC)c3C)nc2c1 (stereo not shown) [Omeprazole]
ethanol-induced ulcers; oral 20 mg/kg, PAS staining
  PAS-positive mucus versus ulcer control group (in words): more PAS-positive mucus
ethanol-induced ulcers; oral 20 mg/kg, hematoxylin and eosin
  Histopathology of stomach versus ulcer control group (in words): improved
ethanol-induced ulcers; [5]
  I% (inhibition percentage of ulcer area): 80.8%
  UA (ulcer area): 183 ± 5.8^b mm^2
ethanol-induced ulcers; oral pretreatment 20 mg/kg 1 h before ethanol 5 mL/kg
  pH (gastric juice): 6.43 ± 0.2^b
